Reference: ChEMBL document CHEMBL4411337, “2-Aminothiazole Derivatives as Selective Allosteric Modulators of the Protein Kinase CK2. 1. Identification of an Allosteric Binding Site” (J Med Chem, 2019)
Activity calls are given as the source filed them. The rule behind the calls is not given here.

Legend:
[1] = target: Mast/stem cell growth factor receptor Kit (Homo sapiens) (UniProt P10721); assay: Inhibition of cKIT (unknown origin) assessed as residual activity at 50 uM relative to control
Summary of the method: (§1)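 Profiling panel of 44 human kinases. ATP set to each kinase's Km. Run in duplicate; duplicates within 15–17% of each other.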

[2] = target: Insulin receptor (Homo sapiens) (UniProt P06213); assay: Inhibition of activated IR (unknown origin) assessed as residual activity at 50 uM relative to control; summary of the method: as §1
[3] = target: Fibroblast growth factor receptor 1 (Homo sapiens) (UniProt P11362); assay: Inhibition of FGFR1 (unknown origin) assessed as residual activity at 50 uM relative to control
Summary of the method: (§2)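 Selectivity profiling against a panel of 44 human kinases. For each kinase, ATP was set to that kinase's Km. Values are residual activity in duplicate assays.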

[4] = target: CDK9/cyclin T1 (Homo sapiens) (UniProt O60563+P50750); assay: Inhibition of CDK9/cyclin T1 (unknown origin) assessed as residual activity at 50 uM relative to control; format: protein-complex assay; summary of the method: as §2
[5] = target: Aurora kinase B (Homo sapiens) (UniProt Q96GD4); assay: Inhibition of aurora B (unknown origin) assessed as residual activity at 50 uM relative to control; summary of the method: as §1
Sequence of Aurora kinase B (Homo sapiens) (Q96GD4 whole entry): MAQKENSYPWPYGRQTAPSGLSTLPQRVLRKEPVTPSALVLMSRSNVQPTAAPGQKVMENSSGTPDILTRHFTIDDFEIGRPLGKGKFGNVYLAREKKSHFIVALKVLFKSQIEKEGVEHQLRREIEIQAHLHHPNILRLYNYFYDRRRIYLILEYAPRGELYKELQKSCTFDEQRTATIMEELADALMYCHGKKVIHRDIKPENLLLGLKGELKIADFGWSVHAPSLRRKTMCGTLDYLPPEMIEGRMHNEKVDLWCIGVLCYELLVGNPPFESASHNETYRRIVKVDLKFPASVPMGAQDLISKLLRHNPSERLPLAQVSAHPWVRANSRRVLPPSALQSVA

[6] = target: Dual specificity tyrosine-phosphorylation-regulated kinase 2 (Homo sapiens) (UniProt Q92630); assay: Inhibition of DYRK2 (unknown origin) assessed as residual activity at 50 uM relative to control; summary of the method: as §2
[7] = target: Casein kinase II subunit alpha (Homo sapiens, UniProt P68400); assay: Mixed-type inhibition of recombinant human GST-tagged CK2alpha in presence of ATP by Lineweaver-Burk plot analysis
Sequence of Casein kinase II subunit alpha (P68400 whole entry): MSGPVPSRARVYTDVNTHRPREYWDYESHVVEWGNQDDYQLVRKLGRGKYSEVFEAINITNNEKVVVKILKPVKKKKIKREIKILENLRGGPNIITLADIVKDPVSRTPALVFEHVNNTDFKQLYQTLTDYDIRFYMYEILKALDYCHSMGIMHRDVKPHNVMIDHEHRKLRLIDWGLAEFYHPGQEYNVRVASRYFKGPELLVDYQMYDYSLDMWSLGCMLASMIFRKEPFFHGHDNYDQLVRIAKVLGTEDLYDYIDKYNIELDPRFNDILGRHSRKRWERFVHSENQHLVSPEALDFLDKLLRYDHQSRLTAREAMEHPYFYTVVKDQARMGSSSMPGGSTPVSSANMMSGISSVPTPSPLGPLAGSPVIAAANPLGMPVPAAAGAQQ

[8] = target: Muscle, skeletal receptor tyrosine-protein kinase (Homo sapiens) (UniProt O15146); assay: Inhibition of MUSK (unknown origin) assessed as residual activity at 50 uM relative to control; summary of the method: as §2
Sequence of Muscle, skeletal receptor tyrosine-protein kinase (Homo sapiens) (O15146 whole entry): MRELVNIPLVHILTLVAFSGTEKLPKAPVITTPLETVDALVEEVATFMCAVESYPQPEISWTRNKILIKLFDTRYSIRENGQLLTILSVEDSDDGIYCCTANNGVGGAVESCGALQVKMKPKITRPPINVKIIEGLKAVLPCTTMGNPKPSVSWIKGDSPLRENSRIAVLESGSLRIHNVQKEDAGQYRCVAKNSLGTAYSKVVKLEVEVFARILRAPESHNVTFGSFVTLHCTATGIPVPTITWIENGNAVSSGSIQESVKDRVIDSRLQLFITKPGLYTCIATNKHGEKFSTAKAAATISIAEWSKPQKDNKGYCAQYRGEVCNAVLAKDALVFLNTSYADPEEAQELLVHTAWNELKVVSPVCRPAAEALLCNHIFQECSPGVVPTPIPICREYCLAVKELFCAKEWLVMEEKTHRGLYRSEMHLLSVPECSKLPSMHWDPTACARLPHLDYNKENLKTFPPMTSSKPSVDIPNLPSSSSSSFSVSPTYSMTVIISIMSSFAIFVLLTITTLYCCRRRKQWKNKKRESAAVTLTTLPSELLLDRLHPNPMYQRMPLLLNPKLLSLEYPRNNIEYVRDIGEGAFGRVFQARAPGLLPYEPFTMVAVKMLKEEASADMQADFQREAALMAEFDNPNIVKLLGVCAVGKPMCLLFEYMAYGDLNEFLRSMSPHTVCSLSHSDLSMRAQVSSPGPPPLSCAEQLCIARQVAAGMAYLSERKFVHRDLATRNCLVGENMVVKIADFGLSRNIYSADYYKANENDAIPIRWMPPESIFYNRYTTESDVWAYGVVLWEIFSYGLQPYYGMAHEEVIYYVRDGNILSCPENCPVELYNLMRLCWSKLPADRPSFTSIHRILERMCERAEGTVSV

[9] = target: Serine/threonine-protein kinase Chk2 (Homo sapiens) (UniProt O96017); assay: Inhibition of CHK2 (unknown origin) assessed as residual activity at 50 uM relative to control; summary of the method: as §2
[10] = target: Inhibitor of nuclear factor kappa-B kinase subunit alpha (Homo sapiens) (UniProt O15111); assay: Inhibition of IKKalpha (unknown origin) assessed as residual activity at 50 uM relative to control; summary of the method: as §2
[11] = target: Casein kinase II alpha/beta (Homo sapiens) (UniProt P67870+P68400); assay: Inhibition of recombinant human GST-tagged CK2alpha2/CK2beta2 at 20 uM in presence of ATP and increasing CK2beta levels by radiometric kinase assay; format: protein-complex assay
Sequence of Casein kinase II alpha/beta (Homo sapiens) (P67870 2-215 limits assumed): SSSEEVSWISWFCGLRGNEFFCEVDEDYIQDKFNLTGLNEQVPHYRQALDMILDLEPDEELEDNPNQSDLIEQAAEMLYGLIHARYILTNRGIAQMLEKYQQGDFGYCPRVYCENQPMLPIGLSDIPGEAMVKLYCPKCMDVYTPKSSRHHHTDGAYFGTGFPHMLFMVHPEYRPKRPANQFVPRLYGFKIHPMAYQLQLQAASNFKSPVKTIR
Sequence of Casein kinase II alpha/beta (Homo sapiens) (P68400 whole entry partner): as the sequence (P68400 whole entry) above
Summary of the method: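 CK2α fixed at 150 nM and inhibitor fixed at 20 μM. CK2β was titrated at increasing concentrations and activity was read in the radiometric assay.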

[12] = target: Rho-associated protein kinase 1 (Homo sapiens) (UniProt Q13464); assay: Inhibition of ROCK1 (unknown origin) assessed as residual activity at 50 uM relative to control; summary of the method: as §1
Sequence of Rho-associated protein kinase 1 (Homo sapiens) (Q13464 2-1354 limits assumed): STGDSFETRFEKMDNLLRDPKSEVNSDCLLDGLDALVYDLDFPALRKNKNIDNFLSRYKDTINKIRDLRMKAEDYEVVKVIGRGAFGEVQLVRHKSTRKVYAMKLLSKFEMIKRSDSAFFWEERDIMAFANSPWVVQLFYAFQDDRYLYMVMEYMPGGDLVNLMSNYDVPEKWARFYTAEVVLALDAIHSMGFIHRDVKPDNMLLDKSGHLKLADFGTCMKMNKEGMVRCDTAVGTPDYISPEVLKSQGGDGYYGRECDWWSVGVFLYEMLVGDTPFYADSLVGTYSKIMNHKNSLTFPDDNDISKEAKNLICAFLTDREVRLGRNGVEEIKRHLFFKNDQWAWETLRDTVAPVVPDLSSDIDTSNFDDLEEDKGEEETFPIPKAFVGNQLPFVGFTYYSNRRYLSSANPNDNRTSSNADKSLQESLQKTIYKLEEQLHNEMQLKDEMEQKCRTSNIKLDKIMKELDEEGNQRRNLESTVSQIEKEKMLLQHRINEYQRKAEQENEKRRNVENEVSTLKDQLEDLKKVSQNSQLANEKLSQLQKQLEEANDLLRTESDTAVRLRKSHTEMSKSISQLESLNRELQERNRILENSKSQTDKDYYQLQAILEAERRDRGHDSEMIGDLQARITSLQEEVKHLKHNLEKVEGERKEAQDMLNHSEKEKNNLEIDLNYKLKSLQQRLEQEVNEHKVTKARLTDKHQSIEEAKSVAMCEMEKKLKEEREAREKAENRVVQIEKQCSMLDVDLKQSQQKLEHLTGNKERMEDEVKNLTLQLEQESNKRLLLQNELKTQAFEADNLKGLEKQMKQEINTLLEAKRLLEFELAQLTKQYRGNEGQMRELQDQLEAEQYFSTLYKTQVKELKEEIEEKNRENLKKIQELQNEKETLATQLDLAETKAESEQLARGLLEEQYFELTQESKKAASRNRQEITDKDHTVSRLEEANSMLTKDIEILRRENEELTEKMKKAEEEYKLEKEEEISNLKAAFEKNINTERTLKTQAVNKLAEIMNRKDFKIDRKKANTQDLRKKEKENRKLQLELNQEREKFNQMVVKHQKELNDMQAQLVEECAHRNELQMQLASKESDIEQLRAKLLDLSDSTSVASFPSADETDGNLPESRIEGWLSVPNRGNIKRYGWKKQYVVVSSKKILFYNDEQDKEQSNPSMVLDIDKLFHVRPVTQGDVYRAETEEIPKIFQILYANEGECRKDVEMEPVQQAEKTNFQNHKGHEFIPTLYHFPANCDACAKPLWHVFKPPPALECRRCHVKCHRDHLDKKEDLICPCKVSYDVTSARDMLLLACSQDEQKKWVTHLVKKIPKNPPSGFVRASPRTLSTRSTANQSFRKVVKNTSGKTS

[13] = target: Glycogen synthase kinase-3 beta (Homo sapiens) (UniProt P49841); assay: Inhibition of GSK3beta (unknown origin) assessed as residual activity at 50 uM relative to control; summary of the method: as §2
Sequence of Glycogen synthase kinase-3 beta (Homo sapiens) (P49841 whole entry, looked up): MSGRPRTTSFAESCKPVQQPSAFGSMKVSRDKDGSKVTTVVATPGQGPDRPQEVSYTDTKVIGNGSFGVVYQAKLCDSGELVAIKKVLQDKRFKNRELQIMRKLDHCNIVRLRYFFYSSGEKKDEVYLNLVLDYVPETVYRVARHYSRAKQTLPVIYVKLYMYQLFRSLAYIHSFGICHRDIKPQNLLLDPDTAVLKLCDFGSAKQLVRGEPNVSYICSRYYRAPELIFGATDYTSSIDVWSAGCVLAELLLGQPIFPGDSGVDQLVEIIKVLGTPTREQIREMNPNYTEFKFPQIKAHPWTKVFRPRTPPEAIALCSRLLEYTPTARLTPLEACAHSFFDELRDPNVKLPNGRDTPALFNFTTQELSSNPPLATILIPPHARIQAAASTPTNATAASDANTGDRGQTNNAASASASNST

[14] = target: Mitogen-activated protein kinase 1 (Homo sapiens) (UniProt P28482); assay: Inhibition of MAPK1 (unknown origin) assessed as residual activity at 50 uM relative to control; summary of the method: as §2
Sequence of Mitogen-activated protein kinase 1 (Homo sapiens) (P28482 whole entry): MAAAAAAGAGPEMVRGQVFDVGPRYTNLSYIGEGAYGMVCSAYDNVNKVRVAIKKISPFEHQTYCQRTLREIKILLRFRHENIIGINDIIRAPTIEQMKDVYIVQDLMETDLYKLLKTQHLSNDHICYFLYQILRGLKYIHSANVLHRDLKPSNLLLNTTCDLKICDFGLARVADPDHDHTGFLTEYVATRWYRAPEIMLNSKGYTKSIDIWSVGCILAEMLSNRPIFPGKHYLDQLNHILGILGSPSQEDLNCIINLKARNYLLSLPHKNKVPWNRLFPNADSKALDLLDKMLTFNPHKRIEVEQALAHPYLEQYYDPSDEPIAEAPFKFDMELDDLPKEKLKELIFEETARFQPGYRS

Sequence of Mast/stem cell growth factor receptor Kit (Homo sapiens) (P10721 whole entry): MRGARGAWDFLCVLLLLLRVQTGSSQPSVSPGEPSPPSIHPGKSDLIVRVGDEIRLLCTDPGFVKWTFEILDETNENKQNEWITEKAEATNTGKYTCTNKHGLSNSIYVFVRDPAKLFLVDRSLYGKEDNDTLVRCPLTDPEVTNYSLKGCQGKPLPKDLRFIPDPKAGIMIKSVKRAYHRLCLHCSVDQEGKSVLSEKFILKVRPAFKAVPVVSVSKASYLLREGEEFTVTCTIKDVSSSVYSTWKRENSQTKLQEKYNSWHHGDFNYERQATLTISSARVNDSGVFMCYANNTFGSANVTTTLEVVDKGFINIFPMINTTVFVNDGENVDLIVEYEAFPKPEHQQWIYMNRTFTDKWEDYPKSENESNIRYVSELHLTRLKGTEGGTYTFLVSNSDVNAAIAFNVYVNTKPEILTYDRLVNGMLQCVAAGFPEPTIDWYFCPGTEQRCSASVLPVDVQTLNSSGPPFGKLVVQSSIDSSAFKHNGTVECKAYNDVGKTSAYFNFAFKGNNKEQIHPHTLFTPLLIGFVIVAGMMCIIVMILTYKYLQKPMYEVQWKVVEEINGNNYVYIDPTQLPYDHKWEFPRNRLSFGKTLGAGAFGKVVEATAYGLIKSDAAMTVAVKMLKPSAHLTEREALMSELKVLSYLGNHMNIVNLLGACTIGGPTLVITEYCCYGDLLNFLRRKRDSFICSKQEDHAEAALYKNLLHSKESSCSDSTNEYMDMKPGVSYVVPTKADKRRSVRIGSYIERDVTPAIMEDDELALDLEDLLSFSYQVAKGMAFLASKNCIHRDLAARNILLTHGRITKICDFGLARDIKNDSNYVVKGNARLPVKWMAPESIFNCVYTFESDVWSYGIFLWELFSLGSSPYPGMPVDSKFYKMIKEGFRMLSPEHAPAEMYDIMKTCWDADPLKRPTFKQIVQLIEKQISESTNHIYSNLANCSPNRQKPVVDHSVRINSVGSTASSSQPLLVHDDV

Question: With `O=C(O)c1ccc(Nc2nc(-c3cccc([N+](=O)[O-])c3)cs2)cc1` as the compound, how does the Activity [1] read?
Answer: 87%

Question: What about the Activity [2] of the same compound?
Answer: 93%

Question: And the Activity [3]?
Answer: 97%

Question: And the Activity [4]?
Answer: 99%

Question: And the Activity [5]?
Answer: 74%

Question: And the Activity [6]?
Answer: 78%

Question: And the Ki [7]?
Answer: 1.6 µM

Question: And the Activity [8]?
Answer: 62%

Question: What about the Activity [9] of the same compound?
Answer: 89%

Question: What about the Activity [10] of the same compound?
Answer: 103%

Question: What about the inhibition [11] of the same compound?
Answer: Active

Question: And the Activity [12]?
Answer: 100%

Question: What about the Activity [13] of the same compound?
Answer: 79%

Question: What about the Activity [14] of the same compound?
Answer: 84%
